The results in this text go back to ChEMBL document CHEMBL4414600, “Discovery of a Furanopyrimidine-Based Epidermal Growth Factor Receptor Inhibitor (DBPR112) as a Clinical Candidate for the Treatment of Non-Small Cell Lung Cancer” (J Med Chem, 2019).

What is called IC50 is the midpoint of a concentration-inhibition curve. What is called Tmax is the time from dosing to the highest level. What is called half-life is how long it takes for the measured level to halve. As a reminder, the AUC(0-inf) is total exposure, with the tail of the curve extrapolated. Higher therefore signals more exposure. One may read the CC50 as the concentration giving 50% cytotoxicity.

A short description of series [1]: Inhibition of GST-tagged human EGFR D770GY mutant using poly(Glu, Tyr) 4:1 substrate incubated for 120 mins by kinase-Glo plus luminescent kinase assay.
The nature of series [2]: Toxicity in nude BALB/c mouse xenografted with human NCI-H1975 cells assessed as drug tolerability at 50 mg/kg, po QD for 15 days relative to control. The class given is organism-based. Conditions: in vivo, 360 h. The procedure, abridged:
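H1975 cells were grown in RPMI1640 with 10% heat-inactivated FBS at 37 °C, 5% CO2, and passaged by trypsin-EDTA. 5x10^6 cells in 0.1 ml PBS were injected subcutaneously at the right flank of BALB/c nude mice. Oral QD dosing for 15 days began at a mean tumor size of 147 mm³, n = 5 per group.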
(In general: Xenograft models place foreign cells or tissue in a host animal.)

Series [3] can be described thus: Tmax in rat at 23.6 mg/kg, po. The class given is ADME, organism-based. Conditions: in vivo. The procedure, abridged:
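Rat pharmacokinetics: single IV injection at 5 mg/kg or oral dosing at 20 mg/kg (23.6 mg/kg oral for one compound). Plasma parameters t1/2, CL, Vss, AUC(0-inf), Cmax, Tmax and oral bioavailability F were derived from the concentration–time profiles.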

The nature of series [4]: in vivo. Conditions: rat, po, 23.6 mg/kg.
Series [5] is described as follows: Toxicity in athymic NU-Fox1nu nude mouse xenografted with human HCC827 cells assessed as effect on body weight at 20 to 50 mg/kg, po dosed via gavage for 5 days/week for 2 consecutive weeks. The format is organism-based. Conditions: in vivo, 120 h. The procedure, abridged:
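Male athymic NU-Fox1nu nude mice, 6–8 weeks old, were inoculated subcutaneously at the left flank with 5x10^6 HCC827 (exon 19 Del E746_A750) cells. Oral gavage began at a mean tumor size of about 500 mm³, in 1% methylcellulose/0.5% Tween 80/98.5% water, once daily on days 1-5 and 8-12. Tumor volume (V = 0.5 a × b², caliper) and body weight were tracked.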

Series [6] addresses Receptor tyrosine-protein kinase erbB-2 (Homo sapiens) (UniProt P04626). Briefly: Binding affinity to wild-type human partial length ERBB2 (K646 to V1225 residues) expressed in mammalian expression system assessed as residual binding level at 10000 nM by Kinomescan method relative to control. In outline: (§1)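 KINOMEscan competition-binding profiling at a single concentration of 10,000 nM across a panel that included 395 non-mutant kinases. Binding is read out as percent of control. Kinases with less than 10% of control were counted as hits for the S(10) selectivity score, which is the number of non-mutant hits divided by the number of non-mutant kinases tested.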

Series [7] in a line: in vivo. Conditions: rat, po, 23.6 mg/kg. This is another data set of the same source.
Series [8] has as its target T1, Tyrosine-protein kinase JAK3 (Homo sapiens) (UniProt P52333).
T1 sequence (whole entry): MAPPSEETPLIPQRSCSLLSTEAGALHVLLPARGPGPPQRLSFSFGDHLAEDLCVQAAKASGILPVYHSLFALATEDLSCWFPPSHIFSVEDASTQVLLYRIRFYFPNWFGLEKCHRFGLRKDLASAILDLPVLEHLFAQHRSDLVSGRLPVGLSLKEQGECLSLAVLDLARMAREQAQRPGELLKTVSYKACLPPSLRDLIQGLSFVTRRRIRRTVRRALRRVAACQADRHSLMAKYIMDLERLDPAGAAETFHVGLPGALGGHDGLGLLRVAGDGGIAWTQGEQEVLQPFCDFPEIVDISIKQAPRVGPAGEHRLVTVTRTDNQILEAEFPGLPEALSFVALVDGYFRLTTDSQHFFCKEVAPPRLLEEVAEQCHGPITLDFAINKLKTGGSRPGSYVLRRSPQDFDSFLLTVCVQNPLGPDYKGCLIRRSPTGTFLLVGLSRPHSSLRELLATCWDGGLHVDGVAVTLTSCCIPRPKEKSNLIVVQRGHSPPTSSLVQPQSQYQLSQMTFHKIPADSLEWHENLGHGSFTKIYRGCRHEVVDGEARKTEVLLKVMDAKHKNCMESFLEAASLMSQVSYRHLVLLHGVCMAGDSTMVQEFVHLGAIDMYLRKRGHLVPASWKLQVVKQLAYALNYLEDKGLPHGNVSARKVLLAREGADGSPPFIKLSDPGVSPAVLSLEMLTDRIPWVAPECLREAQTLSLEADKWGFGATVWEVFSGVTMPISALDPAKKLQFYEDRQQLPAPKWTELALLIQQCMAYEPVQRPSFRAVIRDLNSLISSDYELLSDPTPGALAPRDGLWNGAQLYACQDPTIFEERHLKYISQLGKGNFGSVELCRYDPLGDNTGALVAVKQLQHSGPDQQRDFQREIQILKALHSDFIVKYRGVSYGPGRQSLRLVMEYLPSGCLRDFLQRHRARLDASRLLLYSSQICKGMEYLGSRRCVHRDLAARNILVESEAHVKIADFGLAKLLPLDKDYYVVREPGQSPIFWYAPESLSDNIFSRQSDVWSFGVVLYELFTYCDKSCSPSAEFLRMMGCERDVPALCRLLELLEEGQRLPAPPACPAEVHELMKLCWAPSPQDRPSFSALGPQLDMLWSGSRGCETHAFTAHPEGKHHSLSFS
Briefly: Binding affinity to wild-type human partial length JAK3 JH1 catalytic domain (I781 to S1124 residues) expressed in mammalian expression system assessed as residual binding level at 10000 nM by Kinomescan method relative to control. In outline: as §1

For series [9], the target named is Receptor tyrosine-protein kinase erbB-4 (Homo sapiens) (UniProt Q15303). As to the kind of experiment: Binding affinity to wild-type human partial length ERBB4 (L690 to K994 residues) expressed in bacterial expression system assessed as residual binding level at 10000 nM by Kinomescan method relative to control. The procedure, abridged: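 KINOMEScan competition binding panel run at 10,000 nM compound, with results expressed as percent of control binding. S(10) is the fraction of non-mutant kinases below 10% of control, out of 395 tested.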
Sequence of Receptor tyrosine-protein kinase erbB-4 (Homo sapiens) (Q15303 whole entry, the tested form may be a part): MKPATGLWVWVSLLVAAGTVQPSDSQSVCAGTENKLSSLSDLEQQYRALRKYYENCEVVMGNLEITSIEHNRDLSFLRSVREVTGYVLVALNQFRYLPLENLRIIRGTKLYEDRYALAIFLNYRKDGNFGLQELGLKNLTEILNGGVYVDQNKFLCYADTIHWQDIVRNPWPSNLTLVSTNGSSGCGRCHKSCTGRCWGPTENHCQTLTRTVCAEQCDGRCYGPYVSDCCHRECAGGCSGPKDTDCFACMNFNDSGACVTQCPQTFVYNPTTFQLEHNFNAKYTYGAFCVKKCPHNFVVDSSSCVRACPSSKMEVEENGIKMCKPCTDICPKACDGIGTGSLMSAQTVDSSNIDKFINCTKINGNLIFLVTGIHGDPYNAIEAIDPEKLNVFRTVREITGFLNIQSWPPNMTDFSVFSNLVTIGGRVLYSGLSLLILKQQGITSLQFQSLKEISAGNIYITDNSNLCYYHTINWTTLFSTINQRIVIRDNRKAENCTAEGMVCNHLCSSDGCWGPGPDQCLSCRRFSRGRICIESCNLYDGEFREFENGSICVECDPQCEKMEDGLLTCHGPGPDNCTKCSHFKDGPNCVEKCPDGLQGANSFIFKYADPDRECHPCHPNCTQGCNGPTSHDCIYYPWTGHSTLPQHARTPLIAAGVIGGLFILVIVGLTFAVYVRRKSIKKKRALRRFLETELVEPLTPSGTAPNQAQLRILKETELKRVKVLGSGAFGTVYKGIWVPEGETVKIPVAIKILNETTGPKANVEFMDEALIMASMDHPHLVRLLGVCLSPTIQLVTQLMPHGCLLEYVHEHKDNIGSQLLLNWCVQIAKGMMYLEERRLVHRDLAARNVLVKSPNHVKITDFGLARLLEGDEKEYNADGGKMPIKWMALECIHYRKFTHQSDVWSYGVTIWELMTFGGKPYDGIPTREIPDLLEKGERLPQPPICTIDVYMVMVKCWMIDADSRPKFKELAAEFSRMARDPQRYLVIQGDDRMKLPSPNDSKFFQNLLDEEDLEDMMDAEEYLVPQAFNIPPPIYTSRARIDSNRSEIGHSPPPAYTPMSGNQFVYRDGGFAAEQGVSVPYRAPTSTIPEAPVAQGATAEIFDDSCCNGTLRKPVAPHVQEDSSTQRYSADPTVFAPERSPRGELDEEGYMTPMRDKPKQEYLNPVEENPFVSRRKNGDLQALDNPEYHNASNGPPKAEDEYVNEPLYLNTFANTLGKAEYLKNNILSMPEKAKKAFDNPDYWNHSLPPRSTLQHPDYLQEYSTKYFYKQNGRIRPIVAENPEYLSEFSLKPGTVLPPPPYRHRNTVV

A short description of series [10]: Inhibition of GST-tagged human HER2 V777_G778insCG mutant mutant using poly(Glu, Tyr) 4:1 substrate incubated for 120 mins by kinase-Glo plus luminescent kinase assay.
Series [11] is described as follows: Toxicity in ICR mouse at 100 mg/kg, po QD for 2 weeks. The class given is organism-based. Conditions: in vivo, 336 h.
The test system of series [12] is HCC827. Briefly: Cytotoxicity in human HCC827 cells assessed as reduction in cell viability incubated for 96 hrs by MTS method. The class given is functional. (In general: Formazan colour is commonly taken as a measure of viable cells.)

Sequence of Receptor tyrosine-protein kinase erbB-2 (Homo sapiens) (P04626 whole entry, the tested form may be a part): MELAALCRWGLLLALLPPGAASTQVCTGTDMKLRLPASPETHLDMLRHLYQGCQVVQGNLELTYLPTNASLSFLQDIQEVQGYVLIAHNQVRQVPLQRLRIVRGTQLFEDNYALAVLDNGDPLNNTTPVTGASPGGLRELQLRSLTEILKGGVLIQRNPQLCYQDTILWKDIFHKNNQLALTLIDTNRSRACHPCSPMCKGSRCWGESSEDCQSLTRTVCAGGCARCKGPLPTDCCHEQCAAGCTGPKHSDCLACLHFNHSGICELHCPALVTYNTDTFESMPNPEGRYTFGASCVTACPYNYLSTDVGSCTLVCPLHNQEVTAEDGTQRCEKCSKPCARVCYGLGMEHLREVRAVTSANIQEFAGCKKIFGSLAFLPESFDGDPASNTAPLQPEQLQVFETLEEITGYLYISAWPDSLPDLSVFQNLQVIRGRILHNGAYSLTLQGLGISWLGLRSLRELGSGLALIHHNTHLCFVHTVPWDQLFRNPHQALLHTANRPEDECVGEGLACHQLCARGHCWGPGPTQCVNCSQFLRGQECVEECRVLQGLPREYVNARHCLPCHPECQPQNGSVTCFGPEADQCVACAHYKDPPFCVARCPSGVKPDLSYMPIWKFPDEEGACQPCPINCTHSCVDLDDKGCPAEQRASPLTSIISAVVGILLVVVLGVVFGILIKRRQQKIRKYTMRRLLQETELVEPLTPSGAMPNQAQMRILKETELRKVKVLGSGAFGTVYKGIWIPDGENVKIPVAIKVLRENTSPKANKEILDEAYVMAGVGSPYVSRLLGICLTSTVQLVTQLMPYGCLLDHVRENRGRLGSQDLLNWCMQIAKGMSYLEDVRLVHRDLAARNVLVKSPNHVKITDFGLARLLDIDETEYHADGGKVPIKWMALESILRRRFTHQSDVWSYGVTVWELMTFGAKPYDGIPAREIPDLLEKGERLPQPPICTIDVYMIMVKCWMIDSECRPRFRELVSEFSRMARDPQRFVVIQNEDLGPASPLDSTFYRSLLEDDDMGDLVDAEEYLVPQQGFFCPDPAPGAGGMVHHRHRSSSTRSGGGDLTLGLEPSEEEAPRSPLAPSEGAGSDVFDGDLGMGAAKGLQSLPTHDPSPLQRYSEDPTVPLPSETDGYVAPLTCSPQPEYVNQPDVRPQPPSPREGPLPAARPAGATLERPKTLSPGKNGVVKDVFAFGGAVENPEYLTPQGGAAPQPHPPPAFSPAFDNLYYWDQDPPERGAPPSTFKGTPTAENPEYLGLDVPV

Take `CN(C)C/C=C/C(=O)Nc1cccc(-c2c(-c3ccccc3)oc3ncnc(N[C@H](CO)c4ccccc4)c23)c1`: the IC50 in series [1] is 0.033 nM; in series [10] it was 0.203 nM. The Activity result in [2] was “Non-Toxic”; in [5], “Non-Toxic”; in series [6], 0%; in series [8], 0%; in series [9], 0.05%; in series [11], “Toxic”. Further, in series [3], the Tmax is 3.3 h. The half-life in series [4] is 3.4 h. The same compound gave an AUC(0-inf) in series [7] of 2980 ng·h/mL. In addition, the CC50 in [12] came to 25 nM.
